Hits are enriched below; roughly 2.9% of the tested compounds scored in any of these assays.
FGF22 binding = shifts melting point of recombinant human FGF22; activity (Tm shift, normalised), % at 9.99 µM; recombinant FGF22 thermal shift, SYPRO orange fluorescence; percent of sucrose octasulfate shift, DMSO zero; 340,000 tested, 1.5% active; AID 651658;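 active = mean Tm shift, scaled 0 neutral to 100 positive control, at about 1.3% or above, every replicate too, limit read from the data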
Target sequence (Q9HCT0 whole entry, looked up): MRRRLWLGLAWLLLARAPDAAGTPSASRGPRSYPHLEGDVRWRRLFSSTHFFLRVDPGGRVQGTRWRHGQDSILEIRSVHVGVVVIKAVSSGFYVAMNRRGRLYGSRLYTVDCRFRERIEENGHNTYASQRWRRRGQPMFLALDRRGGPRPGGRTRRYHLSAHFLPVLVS
Vif inh = HIV Vif inhibition; AID 602346; HEK293T cells, Vif self-association by quenched fluorescence, imaging, 24 h; 340,000 tested, 0.35% active; inhibition, % at 7.49 µM; in the data active = inhibition above about 50%, passing the limit was not always enough
PGC1a acetyl inh = lowers PGC1a acetylation signal in U2OS cells; AlphaScreen anti-acetyl-lysine; with virally co-expressed GCN5 acetyltransferase; inhibition, % at 15.6 µM; 350,000 tested, 0.17% active; AID 651687;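 active = every replicate shows inhibition of at least 40%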;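 note: 0% = neutral control wells and 100% = positive control wells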
Ecoli rRNA inh = selective bacterial rRNA inhibition in E. coli | E. coli WT GFP vs humanized-ribosome RFP mutants, fluorescence, 24 h; stronger effect = lower value; DMSO median 0, no signal -100 | GFP signal change (wild-type ribosome), % (test concentration not listed) | 350,000 tested, 1.6% active | AID 720706;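 active = significant combined selectivity score with lowered wild-type GFP, culture density cut under 30%, mutant RFP and density less affected; inactive = any of these conditions unmet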
Cneo AK release = Cryptococcus neoformans lysis via adenylate kinase release; C. neoformans lysis, adenylate kinase release luminescence, 4 h; normalised: neutral wells 0, clomiphene wells 100; lysis activity, % at 15 µM; 360,000 tested, 0.2% active;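 active = mean lysis activity across replicates of at least 80%, whatever share of replicates individually reach that level; inactive = mean lysis activity below 80%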
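Assay system: C. neoformans cells. Amount: yeast cell density of 5 × 10^6 cells/mL. Technique: AK luminescence. Buffer or medium: YPD. Times: static 4 h at 37 °C with compound, 1 h detection. Dosing: single-point compound dose. Read-out: lysis from increased AK signal.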
PglD DTNB = inhibitors of Campylobacter jejuni PglD acetyltransferase. purified PglD enzyme, DTNB colorimetric CoA detection. inhibition, % at 12.5 µM. 360,000 tested, 0.098% active. AID 602405; in the data active = inhibition above about 16%, passing the limit was not always enough
* hit, by the source's call; nt = no result given; ! = a repeat was not active.

SMILES	FGF22 binding	Vif inh	PGC1a acetyl inh	Ecoli rRNA inh	Cneo AK release	PglD DTNB
C[C@H]1CCCCO[C@@H](CN(C)CC2CCCCC2)[C@@H](C)CN([C@@H](C)CO)C(=O)c2cc(NC(=O)NC3CCCCC3)ccc2O1	0	nt	-6	-3	3	-7
CCOC(=O)C(C)n1cnc2c(nnn2-c2ccc(C)cc2)c1=O (configuration not stated)	nt	-2	67*	nt	0	2
CCN(C[C@H]1N[C@@](CC)(C(=O)OC)[C@H]2C(=O)N(C)C(=O)[C@@H]12)C(=O)c1ccc(F)cc1	1	9	nt	22	-1	3
CNC[C@H]1OCCCC[C@H](C)Oc2ccc(NS(=O)(=O)c3ccc(C)cc3)cc2C(=O)N([C@H](C)CO)C[C@@H]1C	0	nt	3	6	-10	4
CC(=O)NC1=NN(C(C)=O)C(C)(CC(=O)OC(C)(C)C)S1 (configuration not stated)	43*	7	3	6	nt	nt
C=C(C)CNC(=O)CCc1nnc(Cc2cccc(C(F)(F)F)c2)o1	43*	-3	nt	nt	nt	nt
O=C(C[C@@H]1C[C@H]2c3cc(NS(=O)(=O)c4ccc(F)cc4)ccc3O[C@H]2[C@H](CO)O1)NCc1ccccc1F	0	nt	-8	-4	-7	2
Nc1nnc2cc(Cl)ccc2n1	44*	25	-15	5	-2	-5
COc1ccc(NC(=O)c2noc(C(C)C)c2[N+](=O)[O-])cc1	1	-3	7	13	84*	4
Cn1c(=O)c(-c2cc(=O)[nH][nH]2)c(O)c2ccccc21	0	12	1	-34*	nt	nt
CCC(=O)N1[C@H](CO)[C@H](c2ccc(-c3ccccc3)cc2)[C@@H]1CNC(=O)COC	nt	nt	4	-1	0	-1
Cc1cccc(NC(=O)CCCSc2nc3ccccc3[nH]2)c1	43*	-6	11	-26	nt	nt
COc1ccccc1NC(=O)N1C[C@@H](O)COC[C@H]2O[C@@H](CC(=O)NCCc3ccccc3)CC[C@@H]21	0	nt	10	-4	1	1
CCc1cc2c3c([nH]c2cc1S(=O)(=O)N1CCC2(CC1)OCCO2)CCCC3=O	0	20	-10	-26*	7	-4
Cc1ccccc1CN1CCc2c(OCC(=O)N3CCCCC3)cccc2C1=O	-1	16	-15	-25*	nt	nt
COCCNC(=S)N1CCN(C(c2ccccc2)c2ccccc2)CC1	0	22	nt	-1	-1	-1
C[C@H](CO)N1C[C@H](C)[C@H](CN(C)S(=O)(=O)c2cn(C)cn2)Oc2ncc(/C=C/c3ccccc3)cc2C1=O	0	nt	-3	-1	97*!	2
O=P(CCCCCCCCCP(=O)(c1ccccc1)c1ccccc1)(c1ccccc1)c1ccccc1	nt	-16	78*	nt	-1	4
CCCCC(CC)C(=O)Oc1ccc(O)c(C(C)(C)C)c1 (configuration not stated)	nt	1	4	-22*	42	-2
C/C=C/c1ccc2c(c1)O[C@@H](CN(C)C(=O)CN1CCOCC1)[C@H](C)CN([C@H](C)CO)S2(=O)=O	0	nt	5	1	-1	-1
COc1ccc2c(COC(=O)CC3Sc4ccccc4NC3=O)cc(=O)oc2c1 (configuration not stated)	44*	-25	nt	6	nt	nt
CO[C@H]1CC[C@H]2CCOc3c(C#N)cccc3C(=O)N(C)C[C@@H](C)C(=O)N(C)C[C@H]1O2	0	nt	-10	4	88*	6
COc1ccc(-c2noc(CCC(=O)N3CCN(c4cccc(OC)c4)CC3)n2)cc1	0	-6	-5	-32*	-1	-1
Cc1ccc(NC(=O)CN(C)C(=O)c2ccc(S(=O)(=O)N(C)c3ccccc3)cc2)cc1	43*	6	10	-15	nt	nt
O=C(COC(=O)c1ccc(Br)o1)NCc1ccc(Cl)cc1	0	10	-16	14	1	1
Cc1cccc(S(=O)(=O)N2CCCCN3[C@H](CO)[C@H](c4ccc(C#CC5CC5)cc4)[C@H]3C2)c1	0	nt	-9	-58	3	-1
Cc1ccc(C(NC(=O)N2CCN(C)CC2)C(Cl)Cl)cc1F (configuration not stated)	44*	12	-11	10	0	nt
COc1ccccc1NC(=O)N1CC(=O)N2[C@H](CO)[C@@H](c3ccc(-c4ccccc4)cc3)[C@H]2C1	nt	nt	5	2	nt	nt
O=C(Nc1ccccc1)N[C@H]1CC[C@@H](CCNC(=O)c2ccccc2F)O[C@@H]1CO	0	nt	-4	5	0	-2

Bioassay records: PubChem BioAssay, Broad Institute
